Results on 3 compounds are retold here after PMC3182445 (The Journal of General Physiology, 2011).

The target of one data set is T1, rat P2X7R (Rattus norvegicus, UniProt Q64663).
T1 sequence (Q64663 1-595): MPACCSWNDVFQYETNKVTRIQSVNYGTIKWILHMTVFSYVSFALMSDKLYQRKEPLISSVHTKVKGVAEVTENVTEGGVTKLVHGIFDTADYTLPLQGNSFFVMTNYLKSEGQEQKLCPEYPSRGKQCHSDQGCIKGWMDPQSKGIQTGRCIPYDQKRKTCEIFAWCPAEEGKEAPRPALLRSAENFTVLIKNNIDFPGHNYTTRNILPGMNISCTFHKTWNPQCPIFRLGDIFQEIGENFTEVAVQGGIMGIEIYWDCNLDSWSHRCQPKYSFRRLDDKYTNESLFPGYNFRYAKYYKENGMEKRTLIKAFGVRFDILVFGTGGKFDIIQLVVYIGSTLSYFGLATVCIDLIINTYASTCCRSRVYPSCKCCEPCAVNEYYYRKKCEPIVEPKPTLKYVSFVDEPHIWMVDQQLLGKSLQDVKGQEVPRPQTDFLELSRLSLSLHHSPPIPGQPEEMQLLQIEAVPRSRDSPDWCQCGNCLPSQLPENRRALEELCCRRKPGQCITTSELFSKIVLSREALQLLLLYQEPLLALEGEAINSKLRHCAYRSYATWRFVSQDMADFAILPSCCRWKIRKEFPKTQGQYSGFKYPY
The class given is cell-based.

Another data set deals with rP2X7R-H130A mutant. The class given is cell-based, rat. To be noted: 100 µM BzATP; 10 mM Ca^2+ vs Ca^2+-deficient medium. The method in brief:
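Rat P2X7R-H130A mutant transfected into HEK293 cells (2 µg DNA, Lipofectamine 2000, serum-free Opti-MEM 4.5 h, then 24–48 h), replated 2–10 h, EGFP-positive cells chosen. Whole-cell patch clamp at room temperature, −60 mV hold. Pipette: 145 mM NaCl, 10 mM EGTA, 10 mM HEPES, pH 7.35. Bath: Krebs-Ringer-like, 1 mM MgCl2, pH 7.35. 100 µM BzATP given in Ca2+-deficient or 10 mM Ca2+ medium. Four experiments, mean ± SEM.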

Data set [1] in a line: Free calcium concentration in bath medium by calcium ion selective electrode. The class given is physicochemical. Particulars: agonist concentrations above 100 µM; Mg^2+-free buffer, Ca^2+ fixed at 950 µM. The method in brief:
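Free Ca2+ read with a Ca2+-selective electrode. Mg2+-free buffer: 147 mM NaCl, 3 mM KCl, 10 mM glucose, 10 mM HEPES, pH 7.35, with 0.95 mM Ca2+. ATP or BzATP at 0, 1, 3.2, 10, 32, 100 and 320 µM, diluted from 10 mM aqueous stocks. Millivolt readings converted using a semilogarithmic standard curve. Means of three experiments.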

Read-outs that look alike come from different tables or passages of the source.

For the compound `[Ca+2]` [Ca^2+, calcium], on rat P2X7R (naive receptors, 2-mM Ca^2+-containing vs Ca^2+-deficient medium, 1 mM Mg^2+), the “rightward shift in agonist (ATP, BzATP) dose-response” value was roughly 0.5 log units. Further, the “decrease in the peak amplitude of current” value in the data set with rP2X7R-H130A mutant came to 15 fold.
With 2’(3′)-O-4-benzoylbenzoyl)ATP [BzATP], the “free Ca^2+ concentration in presence of BzATP relative to ATP (higher)” value in data set [1] is given as 2–3%.
As for `Clc1cccc(-c2nnnn2Cc2cccnc2)c1Cl` [A438079], the “time for effect on receptor deactivation” value at rat P2X7R (100 µM A438079 applied during washout of 100 µM BzATP, Ca^2+-containing and Ca^2+-deficient medium) was roughly 0.8 s. In addition, the “potency relative to ATP” value at rat P2X7R (higher potency than ATP at rat receptor) is recorded as ~3,000 fold. Also, at rat P2X7R (higher potency than BzATP at rat receptor), the “potency relative to BzATP” value is given as 200 fold. Besides, the “current generated when applied alone” value at rat P2X7R (no agonist, unpublished data) is reported as “did not generate any current”. In addition, the IC50 is roughly 300 nM at rat P2X7R (read-out: IC50, inhibition of current, cells stimulated with 32 µM BzATP) and roughly 1000 nM at rat P2X7R (read-out: IC50, reduction of peak amplitude of current, applied together with 3.2 mM ATP, estimated).
